The text below walks through data of BindingDB's records for doi:10.1016/j.bmc.2008.04.041 (The University of Tokushima, 2008).

Each structure is given as a SMILES string.

For assay [1], the target named is 72 kDa type IV collagenase (Homo sapiens, UniProt P08253). Description: Inhibition of human bowes melanoma cell MMP2.
Assay [2] concerns the target Matrix metalloproteinase-9 (Bos taurus, UniProt P52176). Kind of assay: Inhibition of bovine arterial endothelial cell MMP9.
For assay [3], the target named is Epidermal growth factor receptor (Homo sapiens, UniProt P00533). Description: Inhibition of human A431 cell EGFRK assessed as 32P phosphorylation by scintillation counter. In outline: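 Solubilized A431 cell lysate, debris removed, incubated with or without EGF for 30 min at 25 °C. Reaction started with [γ-³²P]ATP, 10 min at 0 °C. After stopping and washing, receptor phosphorylation measured as ³²P by scintillation counting.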
Epidermal growth factor receptor, sequence (P00533 whole entry): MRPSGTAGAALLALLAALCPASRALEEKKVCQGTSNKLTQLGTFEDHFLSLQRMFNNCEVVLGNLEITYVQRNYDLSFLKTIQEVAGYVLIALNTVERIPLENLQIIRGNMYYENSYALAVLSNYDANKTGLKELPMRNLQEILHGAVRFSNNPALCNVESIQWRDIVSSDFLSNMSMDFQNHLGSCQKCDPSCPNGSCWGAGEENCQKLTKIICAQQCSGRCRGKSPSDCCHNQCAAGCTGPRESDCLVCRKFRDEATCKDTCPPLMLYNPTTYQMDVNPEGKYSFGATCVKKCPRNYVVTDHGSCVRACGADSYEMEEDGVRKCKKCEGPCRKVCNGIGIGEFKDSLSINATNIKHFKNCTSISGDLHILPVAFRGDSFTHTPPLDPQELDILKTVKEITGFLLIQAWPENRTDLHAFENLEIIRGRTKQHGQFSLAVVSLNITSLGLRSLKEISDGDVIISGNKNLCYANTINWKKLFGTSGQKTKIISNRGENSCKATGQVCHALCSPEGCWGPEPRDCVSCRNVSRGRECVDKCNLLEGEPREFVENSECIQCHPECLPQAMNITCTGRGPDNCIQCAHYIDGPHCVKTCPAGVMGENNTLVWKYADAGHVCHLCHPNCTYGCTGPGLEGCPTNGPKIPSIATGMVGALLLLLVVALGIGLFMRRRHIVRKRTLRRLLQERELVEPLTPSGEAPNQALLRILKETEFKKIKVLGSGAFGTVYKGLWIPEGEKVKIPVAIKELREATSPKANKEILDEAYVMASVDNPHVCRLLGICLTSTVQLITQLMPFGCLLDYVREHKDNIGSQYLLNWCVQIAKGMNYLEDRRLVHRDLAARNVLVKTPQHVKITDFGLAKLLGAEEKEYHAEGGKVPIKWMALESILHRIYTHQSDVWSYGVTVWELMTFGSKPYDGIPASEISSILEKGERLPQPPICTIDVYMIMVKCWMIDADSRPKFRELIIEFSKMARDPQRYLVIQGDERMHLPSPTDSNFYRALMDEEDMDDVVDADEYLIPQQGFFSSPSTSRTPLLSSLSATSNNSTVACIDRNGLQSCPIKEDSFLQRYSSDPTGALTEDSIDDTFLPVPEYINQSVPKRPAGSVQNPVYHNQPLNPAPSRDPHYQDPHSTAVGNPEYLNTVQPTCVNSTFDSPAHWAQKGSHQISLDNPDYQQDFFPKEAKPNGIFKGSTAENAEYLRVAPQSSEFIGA

Assay [4] deals with Vascular endothelial growth factor receptor 1 (Homo sapiens, UniProt P17948). Kind of assay: Inhibition of Flt1 expressed in mouse NIH3T3 cells by autoradiography.
Vascular endothelial growth factor receptor 1, sequence (P17948 whole entry): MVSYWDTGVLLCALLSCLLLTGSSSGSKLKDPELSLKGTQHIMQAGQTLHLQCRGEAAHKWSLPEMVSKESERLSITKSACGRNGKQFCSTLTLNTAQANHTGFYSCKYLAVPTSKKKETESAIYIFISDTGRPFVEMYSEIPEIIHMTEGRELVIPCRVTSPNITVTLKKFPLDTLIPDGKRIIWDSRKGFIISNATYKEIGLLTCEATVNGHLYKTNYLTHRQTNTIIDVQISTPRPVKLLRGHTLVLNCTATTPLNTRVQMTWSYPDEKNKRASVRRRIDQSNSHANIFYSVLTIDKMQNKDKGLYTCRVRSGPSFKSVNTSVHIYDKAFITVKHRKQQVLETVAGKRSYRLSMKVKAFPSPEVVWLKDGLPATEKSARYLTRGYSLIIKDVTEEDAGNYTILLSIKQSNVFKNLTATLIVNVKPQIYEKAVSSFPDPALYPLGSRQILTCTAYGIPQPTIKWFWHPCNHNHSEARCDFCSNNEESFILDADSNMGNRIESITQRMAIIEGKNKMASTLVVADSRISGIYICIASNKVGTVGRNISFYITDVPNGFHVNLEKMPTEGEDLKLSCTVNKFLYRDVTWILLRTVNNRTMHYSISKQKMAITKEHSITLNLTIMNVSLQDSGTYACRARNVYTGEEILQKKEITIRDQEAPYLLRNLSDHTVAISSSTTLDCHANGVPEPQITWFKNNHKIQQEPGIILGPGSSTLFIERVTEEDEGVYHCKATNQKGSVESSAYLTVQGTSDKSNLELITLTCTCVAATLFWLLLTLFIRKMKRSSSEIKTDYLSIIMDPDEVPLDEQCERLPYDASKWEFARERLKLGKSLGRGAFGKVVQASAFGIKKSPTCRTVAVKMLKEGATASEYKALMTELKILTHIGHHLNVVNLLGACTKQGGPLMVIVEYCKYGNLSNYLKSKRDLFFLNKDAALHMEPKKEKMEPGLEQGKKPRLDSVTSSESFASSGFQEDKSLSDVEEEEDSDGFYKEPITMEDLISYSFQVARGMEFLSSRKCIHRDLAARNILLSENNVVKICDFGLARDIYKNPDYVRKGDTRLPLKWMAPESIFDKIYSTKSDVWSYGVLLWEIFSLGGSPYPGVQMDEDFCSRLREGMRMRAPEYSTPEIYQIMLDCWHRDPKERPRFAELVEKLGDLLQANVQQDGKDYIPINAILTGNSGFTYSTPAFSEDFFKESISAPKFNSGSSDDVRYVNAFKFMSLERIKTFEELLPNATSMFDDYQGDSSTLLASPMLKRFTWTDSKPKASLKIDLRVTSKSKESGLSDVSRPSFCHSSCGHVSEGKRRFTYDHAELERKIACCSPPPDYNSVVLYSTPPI

The IC50 is the concentration that inhibits the measured activity by half.

Matrix metalloproteinase-9, sequence (P52176 whole entry): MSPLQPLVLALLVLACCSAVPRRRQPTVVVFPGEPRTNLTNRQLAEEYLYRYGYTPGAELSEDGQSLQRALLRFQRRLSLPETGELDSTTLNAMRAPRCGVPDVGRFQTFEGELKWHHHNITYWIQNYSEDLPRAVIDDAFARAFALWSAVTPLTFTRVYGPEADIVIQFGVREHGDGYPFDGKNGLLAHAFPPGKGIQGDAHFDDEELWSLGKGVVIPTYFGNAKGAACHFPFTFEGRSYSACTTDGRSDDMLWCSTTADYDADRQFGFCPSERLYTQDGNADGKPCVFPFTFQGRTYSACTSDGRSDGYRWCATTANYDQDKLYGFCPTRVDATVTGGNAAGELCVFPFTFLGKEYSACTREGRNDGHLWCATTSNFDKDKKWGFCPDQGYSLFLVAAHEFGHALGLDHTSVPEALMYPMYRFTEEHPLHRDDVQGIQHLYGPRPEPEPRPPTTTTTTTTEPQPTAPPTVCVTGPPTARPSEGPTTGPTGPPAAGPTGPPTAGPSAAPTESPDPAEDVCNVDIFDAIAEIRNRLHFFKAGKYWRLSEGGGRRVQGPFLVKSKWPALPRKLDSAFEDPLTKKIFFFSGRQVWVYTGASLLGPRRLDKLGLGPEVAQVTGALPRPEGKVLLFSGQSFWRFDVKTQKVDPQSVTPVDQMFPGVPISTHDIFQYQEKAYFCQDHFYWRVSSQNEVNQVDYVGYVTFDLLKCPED
72 kDa type IV collagenase, sequence (P08253 whole entry): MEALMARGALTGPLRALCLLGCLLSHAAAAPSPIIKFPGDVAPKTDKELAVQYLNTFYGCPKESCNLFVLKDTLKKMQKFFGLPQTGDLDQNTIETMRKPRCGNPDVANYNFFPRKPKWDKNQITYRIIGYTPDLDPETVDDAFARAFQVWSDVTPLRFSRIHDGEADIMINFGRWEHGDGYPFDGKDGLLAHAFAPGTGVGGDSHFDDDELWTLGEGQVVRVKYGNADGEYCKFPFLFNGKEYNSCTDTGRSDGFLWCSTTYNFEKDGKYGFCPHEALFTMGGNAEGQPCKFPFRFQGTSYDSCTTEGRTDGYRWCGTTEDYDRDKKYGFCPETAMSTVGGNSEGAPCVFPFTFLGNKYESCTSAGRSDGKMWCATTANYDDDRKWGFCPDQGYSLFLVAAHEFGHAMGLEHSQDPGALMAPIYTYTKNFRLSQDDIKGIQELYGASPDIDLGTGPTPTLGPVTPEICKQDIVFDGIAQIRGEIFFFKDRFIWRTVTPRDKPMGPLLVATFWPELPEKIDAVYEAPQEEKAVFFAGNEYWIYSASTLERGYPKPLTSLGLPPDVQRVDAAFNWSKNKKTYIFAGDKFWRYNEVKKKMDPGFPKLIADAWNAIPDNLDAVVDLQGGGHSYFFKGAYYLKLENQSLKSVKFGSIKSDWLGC

For the compound `COC[C@H](Cn1ccnc1[N+](=O)[O-])OC(=O)c1ccc(NC(=O)C(F)(F)F)cc1` [TX-2046], the 50% inhibitory concentration (IC50) in assay [1] and in assay [2] was above 240 µM each time.

`COC[C@H](Cn1ccnc1[N+](=O)[O-])OC(=O)c1ccc(NC=C2C(=O)C=CC2=O)cc1` [TX-2044]: in assay [3], the IC50 stood at 23 µM.

Take `COC[C@@H](Cn1ccnc1[N+](=O)[O-])OC(=O)c1ccc(NC=C2C(=O)C=CC2=O)cc1`: the IC50 was 24 µM in assay [1], 53 µM in assay [2] and 23.4 µM in assay [4].

For `COC[C@@H](Cn1ccnc1[N+](=O)[O-])OC(=O)c1ccc(NC(=O)C(F)(F)F)cc1` [TX-2045], the IC50 in assay [1] and in assay [2] was above 240 µM throughout.

Regarding `CC(C)(C)c1ccc(OC[C@@H](Cn2ccnc2[N+](=O)[O-])OC(=O)c2ccc(NC=C3C(=O)C=CC3=O)cc2)cc1` [TX-2036], the figures for the IC50 in assay [2], in assay [4] and in assay [3] were 67 µM, 18.4 µM and 1.8 µM, respectively.

With `CC(C)(C)c1ccc(OC[C@H](Cn2ccnc2[N+](=O)[O-])OC(=O)c2ccc(NC=C3C(=O)C=CC3=O)cc2)cc1` [TX-2037], the IC50 amounted to 183 µM in assay [1], 103 µM in assay [2], 184 µM in assay [4] and 18.4 µM in assay [3].
